# Assay results taken from ChEMBL document CHEMBL3244180, “Synthesis of branched-chain apiosylpyrimidines and their inhibition of lymphocyte proliferation” (1978).
# Active and inactive are the calls of the source. The calls are words filed in the database; no cut-off is given here.
# Columns and labels:
# [1] = test system: MGL8; test: Growth inhibition of human MGL8 cells at 5 uM after 48 hrs; format: functional, cell-based
# In short: (§1)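 MGL-8 lymphoblasts seeded at 22 × 10⁴ cells/mL in stationary suspension in RPMI 1640 with 10% fetal calf serum, penicillin and streptomycin; 48 h at 37 °C; cells counted by Coulter counter; growth expressed as % of untreated control; significance tested (p < 0.01).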
# [2] = Growth inhibition of human MGL8 cells at 50 uM after 48 hrs relative to control; format: functional; settings: MGL8, 48 h, read-out: GI; in short: as §1
# [3] = Growth inhibition of human MGL8 cells at 500 uM after 48 hrs relative to control; format: functional; settings: MGL8, 48 h, read-out: GI; in short: as §1
# [4] = Immunosuppressive activity against PHA-stimulated proliferation in rat T-lymphocytes assessed as cell viability at 1 uM […] by [3H]thymidine incorporation method relative to control; format: functional; settings: read-out: Activity
# [5] = Immunosuppressive activity against PHA-stimulated proliferation in rat T-lymphocytes assessed as cell viability at 100 uM after 6 days by [3H]thymidine incorporation method relative to control; format: functional; settings: read-out: Activity
# In short: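 Rat lymphocytes incubated 6 days at 37 °C with 100 μM compound; result expressed as percentage of viable lymphocytes.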
# [6] = test system: T-cell; test: Immunosuppressive activity against PHA-stimulated proliferation in rat T-lymphocytes assessed as cell viability at 0.01 to 0.1 uM […] by [3H]thymidine incorporation method relative to control; format: functional, cell-based
# [7] = test system: Human alphaherpesvirus 2; test: Antiviral activity against HSV2 infected in BHK cells assessed as reduction of viral plaque at 4 uM after 24 hrs; format: functional
# In short: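 BHK confluent monolayers in 24-well trays; supernatant removed and 50 μL virus dilution added per well; 2 h at 37 °C, 5% CO2, 100% humidity with intermittent agitation. Eagle's medium containing tryptose phosphate broth and calf serum then added; viral plaques counted after 24 h.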
# [8] = test system: Staphylococcus aureus; test: Antibacterial activity against Staphylococcus aureus at 1 mg/ml; format: functional, organism-based
# In short: (§2)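 Organisms grown on agar plates at 37 °C. Compound dissolved at 1 mg/mL in methanol, applied to a 2-cm disk, and the disk placed on agar streaked with the organism.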
# [9] = test system: Bacillus subtilis; test: Antibacterial activity against Bacillus subtilis at 1 mg/ml; format: functional, organism-based; in short: as §2
# [10] = test system: Micrococcus luteus; test: Antibacterial activity against Sarcina lutea at 1 mg/ml; format: functional, organism-based; in short: as §2
# [11] = test system: Proteus vulgaris; test: Antibacterial activity against Proteus vulgaris at 1 mg/ml; format: functional, organism-based; in short: as §2
# [12] = test system: Salmonella enterica subsp. enterica serovar Gallinarum; test: Antibacterial activity against Salmonella gallinarum at 1 mg/ml; format: functional, organism-based; in short: as §2
# [13] = test system: Escherichia coli; test: Antibacterial activity against Escherichia coli at 1 mg/ml; format: functional, organism-based; in short: as §2
# [14] = test system: Pseudomonas aeruginosa; test: Antibacterial activity against Pseudomonas aeruginosa at 1 mg/ml; format: functional, organism-based; in short: as §2
# [15] = test system: Ralstonia solanacearum; test: Antibacterial activity against Pseudomonas solanacearum at 1 mg/ml; format: functional, organism-based
# In short: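 Agar disk diffusion: test compound at 1 mg/mL in methanol, applied to a 2-cm disk laid on agar plates streaked with the organism.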
# [16] = test system: Serratia marcescens; test: Antibacterial activity against Serratia marcescens at 1 mg/ml; format: functional, organism-based; in short: as §2
# [17] = test system: Saccharomyces pastorianus; test: Antifungal activity against Saccharomyces pastorianus at 1 mg/ml; format: functional, organism-based; in short: as §2
# [18] = test system: Neurospora crassa; test: Antifungal activity against Neurospora crassa at 1 mg/ml; format: functional, organism-based; in short: as §2
# [19] = test system: Candida albicans; test: Antifungal activity against Candida albicans at 1 mg/ml; format: functional, organism-based; in short: as §2
SMILES,growth inhibition (GI) [1],inhibition of growth at 50 µM [2],inhibition of growth at 500 µM [3],thymidine incorporation of control at 1 µM [4],viability at 100 µM [5],Activity [6],Activity [7],Activity [8],Activity [9],Activity [10],Activity [11],Activity [12],Activity [13],Activity [14],Activity [15],Activity [16],Activity [17],Activity [18],Activity [19]
O=c1[nH]c(=O)n([C@@H]2O[C@H](CO)[C@@H](O)[C@H]2O)cc1Br,inactive,40%,11%,–,–,–,–,–,–,–,–,–,–,–,–,–,–,–,–
Nc1ccn([C@@H]2O[C@H](CO)[C@@H](O)[C@@H]2O)c(=O)n1 [CYTARABINE],–,–,–,18%,76%,inactive,–,–,–,–,–,–,–,–,–,–,–,–,–
O=c1[nH]c(=O)n([C@@H]2OC[C@@](O)(CO)[C@H]2O)cc1Br,inactive,52%,13%,–,–,–,inactive,–,–,–,–,–,–,–,–,–,–,–,–
CC(=O)O[C@H]1[C@H](n2cc(Br)c(=O)[nH]c2=O)OC[C@@]12COC(=O)O2,–,–,–,–,–,–,–,inactive,inactive,inactive,inactive,inactive,inactive,inactive,inactive,inactive,inactive,inactive,inactive
Nc1ncnc2c1ncn2[C@@H]1O[C@H](CO)[C@@H](O)[C@@H]1O [VIDARABINE],–,–,–,71%,94%,–,–,–,–,–,–,–,–,–,–,–,–,–,–
O=c1ccn([C@@H]2OC[C@@](O)(CO)[C@H]2O)c(=O)[nH]1,inactive,100%,72%,16%,90%,inactive,inactive,inactive,inactive,inactive,inactive,inactive,inactive,inactive,inactive,inactive,inactive,inactive,inactive
Nc1ncnc2c1ncn2[C@@H]1OC[C@](O)(CO)[C@H]1O,–,–,–,159%,91%,inactive,–,–,–,–,–,–,–,–,–,–,–,–,–
O=c1[nH]c(=O)n([C@@H]2OC[C@@](O)(CO)[C@H]2O)cc1I,inactive,24%,6%,–,–,–,inactive,–,–,–,–,–,–,–,–,–,–,–,–
Nc1ncnc2c1ncn2[C@@H]1OC[C@@](O)(CO)[C@H]1O,–,–,–,14%,85%,–,42%,–,–,–,–,–,–,–,–,–,–,–,–
Cc1cn([C@@H]2OC[C@@](O)(CO)[C@H]2O)c(=O)[nH]c1=O,inactive,95%,83%,56%,89%,inactive,inactive,inactive,inactive,inactive,inactive,inactive,inactive,inactive,inactive,inactive,inactive,inactive,inactive
CC(=O)O[C@H]1[C@H](n2cc(I)c(=O)[nH]c2=O)OC[C@@]12COC(=O)O2,–,–,–,–,–,–,–,inactive,inactive,inactive,inactive,inactive,inactive,inactive,inactive,inactive,inactive,inactive,inactive
NC(=O)c1ncn([C@@H]2O[C@H](CO)[C@@H](O)[C@H]2O)n1 [RIBAVIRIN],–,–,–,127%,–,–,–,–,–,–,–,–,–,–,–,–,–,–,–
O=c1[nH]c(=O)n([C@@H]2O[C@H](CO)[C@@H](O)[C@H]2O)cc1I,inactive,32%,9%,–,–,–,–,–,–,–,–,–,–,–,–,–,–,–,–
